According to ChEMBL document CHEMBL1122207, “Antitumor agents. 2. Bisguanylhydrazones of anthracene-9,10-dicarboxaldehydes” (1982):

What was measured:
Format in all cases: functional
[1] = species on record: Mus musculus; assay: Number of survivors of the total treated mice with B-16 melanoma, at 60 days.
Method in brief: (§1)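 BDF1 mice were implanted ip with a homogenate from 0.05 g of B-16 melanoma and dosed ip on days 1-9. Cures are survivors over total at 60 days.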

[2] = test system: Mus musculus; assay: Percent increase in median life span of BDF1 mice with B-16 melanoma at dose 6 mg/kg administered intraperitoneally; conditions: BDF1, B16, ip, route intraperitoneal
Method in brief: (§2)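 BDF1 mice were implanted ip with a homogenate from 0.05 g of B-16 melanoma. Ip dosing ran on days 1-9, starting 24 h after implant, in dose-response studies following NCI protocols. The read-out was percent increase in life span (ILS). T/C ≥125% was taken as significant.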

[3] = species on record: Mus musculus; assay: Anticancer activity measured as the number of survivors of the total treated mice with P-388 leukemia at 30 days.
Method in brief: (§3)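 BDF1 or CDF1 mice given 10^6 ascitic P-388 leukemia cells ip, then treated ip on days 1, 5 and 9. Cures are survivors over total treated at 30 days.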

[4] = test system: Mus musculus; assay: Percent increase in median life span of BDF1 mice with P-388 leukemia at dose 12.5 mg/kg administered intraperitoneally; conditions: BDF1, P388, ip, route intraperitoneal
[5] = species on record: Mus musculus; assay: Cures is the number of survivors of the total treated mice (10) with B-16 melanoma, at 60 days.; method in brief: as §1
[6] = species on record: Mus musculus; assay: Cures is the number of survivors of the total treated mice (6) with P-388 leukemia, at 30 days.; method in brief: as §3
[7] = test system: Mus musculus; assay: Percent increase in median life span of BDF1 mice with P-388 leukemia at dose 3.1 mg/kg administered intraperitoneally; conditions: BDF1, P388, ip, route intraperitoneal
[8] = test system: Mus musculus; assay: Percent increase in median life span of BDF1 mice with B-16 melanoma at dose 3.1 mg/kg administered intraperitoneally; conditions: BDF1, B16, ip, route intraperitoneal; method in brief: as §2
[9] = species on record: Mus musculus; assay: Cures is the number of survivors of the total treated mice (6) with P-388 leukemia, at 60 days.
[10] = test system: Mus musculus; assay: Percent increase in median life span of BDF1 mice with P-388 leukemia at dose 6.25 mg/kg administered intraperitoneally; conditions: BDF1, P388, ip, route intraperitoneal
[11] = test system: Mus musculus; assay: Percent increase in median life span of BDF1 mice with B-16 melanoma at dose 1.5 mg/kg administered intraperitoneally; conditions: BDF1, B16, ip, route intraperitoneal; method in brief: as §2
[12] = test system: Mus musculus; assay: Percent increase in median life span of BDF1 mice with P-388 leukemia at dose 100 mg/kg administered intraperitoneally; conditions: BDF1, P388, ip, route intraperitoneal
[13] = test system: Mus musculus; assay: Percent increase in median life span of BDF1 mice with B-16 melanoma at dose 50 mg/kg administered intraperitoneally; conditions: BDF1, B16, ip, route intraperitoneal; method in brief: as §2
[14] = test system: Mus musculus; assay: Percent increase in median life span of BDF1 mice with P-388 leukemia at dose 50 mg/kg administered intraperitoneally; conditions: BDF1, P388, ip, route intraperitoneal
[15] = test system: Mus musculus; assay: Percent increase in median life span of BDF1 mice with B-16 melanoma at dose 3 mg/kg administered intraperitoneally; conditions: BDF1, B16, ip, route intraperitoneal; method in brief: as §2
[16] = test system: Mus musculus; assay: Percent increase in median life span of BDF1 mice with P-388 leukemia at dose 25 mg/kg administered intraperitoneally; conditions: BDF1, P388, ip, route intraperitoneal
[17] = test system: Mus musculus; assay: Percent increase in median life span of BDF1 mice with B-16 melanoma at dose 6.00 mg/kg administered intraperitoneally; conditions: BDF1, B16, ip, route intraperitoneal; method in brief: as §2
[18] = test system: Mus musculus; assay: Percent increase in median life span of BDF1 mice with B-16 melanoma at dose 6.25 mg/kg administered intraperitoneally; conditions: BDF1, B16, ip, route intraperitoneal; method in brief: as §2

Structure (SMILES)	Cures [1]	Cures [3]	ILS at 12.5 mg/kg [4] [%]	Cures [5]	Cures [6]	also measured
Br.Br.CN(/N=C/c1c2ccccc2c(/C=N/N(C)C(=N)N)c2ccccc12)C(=N)N	0	0	91	–	–	ILS at 6 mg/kg [2]: 50%
Cl.Cl.Fc1ccc2c(/C=N/NC3=NCCN3)c3cc(F)ccc3c(/C=N/NC3=NCCN3)c2c1	–	–	–	1	1	ILS at 3.1 mg/kg [7]: 135%; ILS at 3.1 mg/kg [8]: 111%
C(=N\NC1=NCCN1)/c1c2ccccc2c(/C=N/NC2=NCCN2)c2c1ccc1ccccc12.Cl.Cl	0	–	90	–	–	Cures [9]: 1
CN1CCCN=C1N/N=C/c1c2ccccc2c(/C=N/NC2=NCCCN2C)c2ccccc12.Cl.Cl	0	–	–	–	1	ILS at 6.25 mg/kg [10]: 148%; ILS at 1.5 mg/kg [11]: 80%
Cl.Cl.Fc1cccc2c(/C=N/NC3=NCCN3)c3c(F)cccc3c(/C=N/NC3=NCCN3)c12	–	–	–	5	1	ILS at 100 mg/kg [12]: 140%; ILS at 50 mg/kg [13]: 194%
Cl.Cl.N=C(N/N=C/c1c2ccccc2c(/C=N/NC(=N)Nc2ccccc2)c2ccccc12)Nc1ccccc1	0	0	–	–	–	ILS at 50 mg/kg [14]: 67%; ILS at 6 mg/kg [2]: 50%
Cl.Cl.N=C(N)N/N=C/c1c2ccccc2c(/C=N/N=C(N)N)c2ccccc12	0	–	–	–	3	ILS at 3 mg/kg [15]: 67%; ILS at 25 mg/kg [16]: 132%
CN(C)CCC/N=C(\S)N/N=C/c1c2ccccc2c(/C=N/N/C(S)=N/CCCN(C)C)c2ccccc12.Cl.Cl	0	0	–	–	–	ILS at 6.25 mg/kg [10]: 100%; ILS at 6 mg/kg [17]: 77%
C(=N\NC1=NCCN1)/c1c2ccccc2c(/C=N/NC2=NCCN2)c2cc3ccccc3cc12.Cl.Cl	–	0	91	1	–	ILS at 6.25 mg/kg [18]: 136%
Cl.Cl.S=C(NCCCN1CCOCC1)N/N=C/c1c2ccccc2c(/C=N/NC(=S)NCCCN2CCOCC2)c2ccccc12	0	0	–	–	–	ILS at 100 mg/kg [12]: 53%; ILS at 50 mg/kg [13]: 75%
